Source: PubChem BioAssay
APP 5'UTR act – APP 5'UTR luciferase reporter activation. SH-SY5Y APP 5'UTR luciferase reporter, luminescence; zero percent = DMSO vehicle wells. activation, % at 2 µM. 1% of 190,000 active. AID 1276;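 active = activation above a set limit, based on mean plus 3 SD of controls, cut at about 140% in these data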
FLuc inhib CS – inhibits firefly luciferase, flagging false hits in luciferase inhibition screens | P08659 | ATPLite firefly luciferase biochemical luminescence, 10 min | inhibition, % at 10 µM | 1.5% of 200,000 active;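 active = inhibition above about 50% when tested at 10 µM, limit read from the data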
Target sequence (P08659 whole entry, looked up): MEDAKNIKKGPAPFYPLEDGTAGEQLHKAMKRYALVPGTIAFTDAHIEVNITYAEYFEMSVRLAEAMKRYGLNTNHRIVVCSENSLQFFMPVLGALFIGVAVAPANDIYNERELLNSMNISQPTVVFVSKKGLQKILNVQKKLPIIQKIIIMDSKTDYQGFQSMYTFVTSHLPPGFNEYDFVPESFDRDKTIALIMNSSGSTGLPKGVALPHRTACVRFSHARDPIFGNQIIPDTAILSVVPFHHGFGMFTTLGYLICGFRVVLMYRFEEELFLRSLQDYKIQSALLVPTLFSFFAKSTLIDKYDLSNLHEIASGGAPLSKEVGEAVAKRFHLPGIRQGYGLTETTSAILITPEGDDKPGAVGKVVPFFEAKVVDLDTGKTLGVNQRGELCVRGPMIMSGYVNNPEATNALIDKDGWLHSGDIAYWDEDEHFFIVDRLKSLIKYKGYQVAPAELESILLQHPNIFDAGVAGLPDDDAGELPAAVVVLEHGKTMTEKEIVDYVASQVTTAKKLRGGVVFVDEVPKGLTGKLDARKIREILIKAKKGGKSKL
Pf gamet viab – P. falciparum stage V gametocyte viability inhibition; 0.065% of 150,000 active; P. falciparum stage V gametocytes, ATP luminescence, 24 h; inhibition, % at 10.9 µM;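 active = inhibition above the mean plus 3 SD of compounds within the control limits, set per campaign, cut at about 38% in these data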
FLuc act counter – firefly luciferase counter-screen for stimulation assays. 200,000 tested, under 10 active. ATPlite luciferase biochemical, luminescence, 10 min; 0 = ATP-free wells, 1 = DMSO control. AID 1027. activation factor at 10 µM. P08659;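 active = luciferase activation factor, scaled between plate controls, of at least 2 with compound at 10 µM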
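Material: luciferase plus luciferin reagent, cell-free. Medium: PBS buffer for ATP. Also added: ATP substrate, dispensed from a 10.24 µM working solution in PBS. Doses: test compounds dosed from 2 mM stocks in 100% DMSO. Incubation: 10 min post-reagent at room temperature. Technique: light output (luminescence). Read-out basis: luminescence gain marking luciferase activators.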
NF-kB neuron act – raises NF-kB expression in human neuronal cells. NF-kB reporter expression; stronger effect = higher value. 1.6% of 190,000 active. fold change at 12.5 µM; in the data active = fold change above about 3.3
STAT1 activator – activators of IFN-gamma induced STAT1 signaling; AID 932; 2.6% of 200,000 active; activation (% of control), % at 5.5 µM; NIH 3T3 STAT1-luciferase reporter, luminescence; 100% = IFN-gamma alone, no compound;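 active = activation above the screen-wide mean activation plus 3 SD, cut at about 130% in these data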
Of the large screens only hits and unclear results are named; the others gave an inactive call. Compounds with a hit are over-represented: about 3.5% of the library has one in this group of screens.

Cc1cc(C)c(C(=O)Nc2ccccc2)c(CC(C)(C)C(=O)O)c1	none (no result: APP 5'UTR act, FLuc inhib CS, FLuc act counter, NF-kB neuron act, STAT1 activator)
COC(=O)c1ccc(N=NN2CCCCC2)cc1	APP 5'UTR act 151, NF-kB neuron act 3.3, STAT1 activator 140
Clc1ccc(/C=N/Nc2nnc(-c3ncc[nH]3)c3ccccc23)cc1	FLuc inhib CS 75
Cc1cccc(-n2c(C)cc(C=C3C(=O)c4ccccc4C3=O)c2C)c1	none (no result: Pf gamet viab)
CCOc1cc(C2Nc3ccccc3C(=O)N2c2ccccc2)c(Br)cc1OCC(=O)O (centres undefined)	none
CCn1ccc(C(=O)Oc2ccc(C(C)C)cc2)n1	FLuc inhib CS 61.7
C=C(C)CSc1cc(C)nc2c(-c3ccccc3)c(C)nn12	none (no result: APP 5'UTR act, FLuc inhib CS, FLuc act counter, NF-kB neuron act, STAT1 activator)
Cc1ccc(Cc2cnc(NC(=O)c3ccco3)s2)cc1	NF-kB neuron act 7.4 (no result: Pf gamet viab)
Cc1ccc(C)c(OCC(=O)NCC(C)C)c1C	none
CSCCOC(=O)c1[nH]c2c(c1C)C(=O)CC(c1ccco1)C2 (centres undefined)	none (no result: Pf gamet viab)
CC(=O)Nc1nc(=O)c2ccccc2s1	none
Brc1ccc(-c2nnc(-c3cccc(Br)c3)o2)cc1	none
O=Nc1ccc(NOC(=O)c2ccc(Br)cc2)cc1	FLuc inhib CS 87 (no result: Pf gamet viab)
O=[N+]([O-])c1ccc(OCc2n[nH]c(=S)n2-c2ccccc2)cc1	none (no result: APP 5'UTR act, FLuc inhib CS, FLuc act counter, NF-kB neuron act, STAT1 activator)
Clc1ncccc1OCc1ccccc1	none (no result: APP 5'UTR act, FLuc inhib CS, FLuc act counter, NF-kB neuron act, STAT1 activator)
CC(C)NC(=S)N/N=C/c1ccc2c(c1)OCCO2	FLuc inhib CS 75.5
CCCCCN1C=CC(=C2C(=O)c3ccccc3C2=O)C=C1	FLuc inhib CS 97 (no result: NF-kB neuron act)
CCn1c(C)cc(C=C2C(=O)c3ccccc3C2=O)c1C	APP 5'UTR act 155.6, FLuc inhib CS 78.6, NF-kB neuron act 3.42 (no result: Pf gamet viab)
Cc1cc(-c2nc3ncccc3o2)ccc1NC(=S)NC(=O)c1ccco1	none (no result: Pf gamet viab)
COc1ccc(C(=O)Nc2ccccc2C(N)=O)cc1	FLuc inhib CS 74 (no result: Pf gamet viab)
CC(C)(C)c1nnc(SCC(=O)c2ccccc2)n(N)c1=O	none
O=C(O)c1cccc(-c2nnn(Cc3ccccc3)n2)c1	none (no result: Pf gamet viab)
CCn1nnc(NC(=O)c2sc3ccccc3c2Cl)n1	FLuc inhib CS 67 (no result: Pf gamet viab)
Cc1ccsc1/C=N/NC(=O)c1ccc2c(c1)OCCO2	none (no result: APP 5'UTR act, FLuc inhib CS, FLuc act counter, NF-kB neuron act, STAT1 activator)
Cc1cc(C(=O)COC(=O)c2cccn2C)c(C)n1Cc1ccco1	APP 5'UTR act 166, FLuc inhib CS 80 (no result: Pf gamet viab)
Cc1ccc(C(=O)ONc2ccc(N=O)cc2)cc1	FLuc inhib CS 97
COC(=O)CN(c1ccccc1F)S(=O)(=O)c1ccc(C)cc1	none
c1ccc(CSc2nnc(NC3=NCCCCC3)s2)cc1	STAT1 activator 140
CCOC(=O)c1ccc(NC(=S)Nc2ccccn2)cc1	STAT1 activator 129 (no result: Pf gamet viab)
O=C(O)c1cccc(-c2nnn(Cc3ccccc3Cl)n2)c1	NF-kB neuron act 4.2 (no result: Pf gamet viab)
Cc1ccc(C)c(NC(=O)c2ccc3ccccc3n2)c1	FLuc inhib CS 56, NF-kB neuron act 8.5
COC(=O)c1ccc2c(=O)n(CCCCCC(=O)O)c(=S)[nH]c2c1	none (no result: Pf gamet viab)
CCOC(=O)c1cc(NC(=O)Nc2ccccc2Cl)c(C)nc1C	none
CCOC(=O)c1cnc(N)nc1C(F)(F)F	none
COC(=O)c1c(C)oc(C)c1S(=O)(=O)N(C)C1CCCCC1	none (no result: APP 5'UTR act, FLuc inhib CS, FLuc act counter, NF-kB neuron act, STAT1 activator)
CCOC(=O)c1sc(NC(=S)NC(=O)c2ccccc2)nc1C	none
Cc1cccn2cc(-c3ccc(F)cc3)nc12	FLuc inhib CS 59, NF-kB neuron act 5.8, STAT1 activator 130
Cc1ccccc1C(=O)c1cccn1CC(=O)NCc1ccc2c(c1)OCO2	none
COc1ccc(/C=C\c2nc(=O)c3ccccc3o2)cc1	FLuc inhib CS 93, NF-kB neuron act 7.3
CC(C)(C)OC(=O)NCCCCCNC(=O)c1ncn(Cc2ccccc2)c1C(=O)NCCCCCNC(=O)OC(C)(C)C	none (no result: APP 5'UTR act, FLuc inhib CS, FLuc act counter, NF-kB neuron act, STAT1 activator)
c1csc(-c2ccc3ccccc3n2)c1	STAT1 activator 147
CN(C)c1ccc(/C=N/n2ncc3ccccc32)cc1	APP 5'UTR act 355, FLuc inhib CS 60, STAT1 activator 150 (no result: Pf gamet viab)
CC(C)CCc1noc(CN2CCC(C(=O)N3CCOCC3)CC2)n1	none (no result: APP 5'UTR act, FLuc inhib CS, FLuc act counter, NF-kB neuron act, STAT1 activator)
Nc1ccccc1C(=O)N/N=C1\C2CN3CCN(C2)CC1(c1ccccc1)C3	STAT1 activator 130 (no result: Pf gamet viab)
